ChEMBL document CHEMBL5252518, “Correlation of in Situ Oxazolidine Formation with Highly Synergistic Cytotoxicity and DNA Cross-Linking in Cancer Cells from Combinations of Doxorubicin and Formaldehyde” (J Med Chem, 2016)
The source made the active and inactive calls. The calls are words filed in the database; no cut-off is given here.

Columns and labels:
[1] = Half life of compound; format: physicochemical
[2] = test system: NCI/ADR-RES; test: Cytotoxicity against doxorubicin-resistant human NCI/ADR-RES cells assessed as inhibition of cell growth incubated for 3 hrs by crystal violet staining assay; format: functional, cell-based
[3] = test system: DNA; test: Induction of DNA (unknown origin) expressed in Escherichia coli DH5alpha interstrand cross-linking assessed as inhibition of NotI-induced DNA digestion at 1.5 to 8 uM incubated for 30 mins by agarose gel electrophoresis based restriction endonuclease digestion assay; format: functional; conditions: dose 1.5-8 µM
[4] = Genotoxicity in doxorubicin-sensitive human MIA PaCa-2 cells assessed as increase in DNA damage at 100 uM incubated for 90 mins by comet assay; format: toxicity, cell-based; conditions: mia paca-2, 1.5 h
Summary of the method: (§1)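 Cells were trypsinized as one bulk population, split into treatment groups and drug-treated in suspension for 90 min. They were then promptly embedded in agarose, lysed and electrophoresed under alkaline conditions (alkaline single-cell gel electrophoresis). After staining, DNA strand breaks were scored as comet tail stain density.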

[5] = Genotoxicity in doxorubicin-resistant human NCI/ADR-RES cells assessed as increase in DNA damage at 100 uM incubated for 90 mins by comet assay; format: toxicity, cell-based; conditions: 1.5 h; summary of the method: as §1
[6] = test system: MIA PaCa-2; test: Cytotoxicity against doxorubicin-sensitive human MIA PaCa-2 cells assessed as inhibition of cell growth incubated for 90 mins by crystal violet staining assay; format: functional, cell-based; conditions: MIA PaCa-2, 1.5 h
[7] = test system: NCI/ADR-RES; test: Cytotoxicity against doxorubicin-resistant human NCI/ADR-RES cells assessed as inhibition of cell growth incubated for 90 mins by crystal violet staining assay; format: functional, cell-based; conditions: 1.5 h
[8] = test system: NCI/ADR-RES; test: Induction of DNA damage in hydrogen peroxide induced human NCI/ADR-RES cells assessed as increase in comet tail density at 100 uM incubated for 90 mins by comet assay; format: functional, cell-based
[9] = test system: DNA; test: Induction of DNA (unknown origin) expressed in Escherichia coli DH5alpha interstrand cross-linking assessed as inhibition of NdeI-induced DNA digestion at 1.5 to 8 uM incubated for 30 mins by agarose gel electrophoresis based restriction endonuclease digestion assay; format: functional; conditions: dose 1.5-8 µM
[10] = test system: MIA PaCa-2; test: Cytotoxicity against doxorubicin-sensitive human MIA PaCa-2 cells assessed as inhibition of cell growth incubated for 30 mins by crystal violet staining assay; conditions: MIA PaCa-2, 0.5 h
[11] = test system: MIA PaCa-2; test: Synergistic cytotoxicity against doxorubicin-sensitive human MIA PaCa-2 cells assessed as cell survival incubated for 90 mins in presence of formaldehyde by crystal violet staining assay; format: functional; conditions: 1.5 h
[12] = test system: MIA PaCa-2; test: Synergistic cytotoxicity against doxorubicin-sensitive human MIA PaCa-2 cells assessed as fold change in IC50 incubated for 90 mins in presence of formaldehyde by crystal violet staining assay; format: functional; conditions: 1.5 h
[13] = test system: NCI/ADR-RES; test: Cytotoxicity against doxorubicin-resistant human NCI/ADR-RES cells assessed as inhibition of cell growth incubated for 30 mins by crystal violet staining assay; format: functional, cell-based; conditions: 0.5 h
[14] = test system: MIA PaCa-2; test: Synergistic cytotoxicity against doxorubicin-sensitive human MIA PaCa-2 cells assessed as combination index incubated for 90 mins in presence of formaldehyde by crystal violet staining assay; format: functional; conditions: 1.5 h
[15] = test system: NCI/ADR-RES; test: Synergistic cytotoxicity against doxorubicin-resistant human NCI/ADR-RES cells assessed as combination index incubated for 90 mins in presence of formaldehyde by crystal violet staining assay; conditions: 1.5 h
[16] = test system: NCI/ADR-RES; test: Synergistic cytotoxicity against doxorubicin-resistant human NCI/ADR-RES cells assessed as fold change in IC50 incubated for 90 mins in presence of formaldehyde by crystal violet staining assay; conditions: 1.5 h
[17] = test system: NCI/ADR-RES; test: Synergistic cytotoxicity against doxorubicin-resistant human NCI/ADR-RES cells assessed as fold change in IC50 incubated for 30 mins in presence of formaldehyde by crystal violet staining assay; conditions: 0.5 h
[18] = test system: NCI/ADR-RES; test: Synergistic cytotoxicity against doxorubicin-resistant human NCI/ADR-RES cells assessed as fold change in IC50 incubated for 90 mins in presence of formaldehyde low concentration by crystal violet staining assay; conditions: 1.5 h
[19] = test system: MIA PaCa-2; test: Synergistic cytotoxicity against doxorubicin-sensitive human MIA PaCa-2 cells assessed as inhibition of cell growth incubated for 90 mins in presence of formaldehyde by crystal violet staining assay; format: functional, cell-based; conditions: MIA PaCa-2, 1.5 h
[20] = test system: NCI/ADR-RES; test: Cytotoxicity against doxorubicin-resistant human NCI/ADR-RES cells assessed as inhibition of cell growth incubated for 3 hrs in presence of pig liver esterase by crystal violet staining assay; format: functional, cell-based
[21] = test system: NCI/ADR-RES; test: Cytotoxicity against doxorubicin-resistant human NCI/ADR-RES cells assessed as fold change in IC50 incubated for 3 hrs in presence of pig liver esterase by crystal violet staining assay; format: functional
[22] = test system: NCI/ADR-RES; test: Cytotoxicity against doxorubicin-resistant human NCI/ADR-RES cells assessed as fold change in IC50 incubated for 3 hrs in presence of pig liver esterase by crystal violet staining assay relative to Doxsaliform; format: functional
[23] = Prodrug conversion in pig liver assessed as esterase-mediated Doxazolidine formation by measuring its half life at 1 uM by HPLC analysis; format: ADME, tissue-based, Sus scrofa
[24] = test system: DNA; test: Induction of DNA interstrand cross-linking in hydrogen peroxide induced human NCI/ADR-RES cells assessed as decrease in comet tail density at 10 uM incubated for 90 mins by comet assay; format: functional, cell-based
[25] = Genotoxicity in doxorubicin-sensitive human MIA PaCa-2 cells assessed as increase in tail DNA density at 250 uM incubated for 90 mins by comet assay; format: toxicity, cell-based; conditions: mia paca-2, 1.5 h
Summary of the method: (§2)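 Alkaline single-cell gel electrophoresis (comet) assay. A bulk population of cells was trypsinized, then split into treatment groups and treated in suspension for 90 min. After the drug was removed, cells were promptly embedded in agarose, lysed and electrophoresed under alkaline conditions. Gels were then stained, and the stain density in the comet tail was scored as DNA strand-break content.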

[26] = Genotoxicity in doxorubicin-sensitive human MIA PaCa-2 cells assessed as increase in tail DNA density at 10 uM incubated for 90 mins by comet assay; format: toxicity, cell-based; conditions: mia paca-2, 1.5 h; summary of the method: as §2
[27] = Genotoxicity in doxorubicin-resistant human NCI/ADR-RES cells assessed as increase in tail DNA density at 250 uM incubated for 90 mins by comet assay; format: toxicity, cell-based; conditions: 1.5 h; summary of the method: as §2
[28] = Genotoxicity in doxorubicin-resistant human NCI/ADR-RES cells assessed as increase in tail DNA density at 10 uM incubated for 90 mins by comet assay; format: toxicity, cell-based; conditions: 1.5 h; summary of the method: as §2
[29] = test system: MIA PaCa-2; test: Synergistic cytotoxicity against doxorubicin-sensitive human MIA PaCa-2 cells assessed as inhibition of cell growth incubated for 90 mins in presence of epirubicin by crystal violet staining assay; conditions: MIA PaCa-2, 1.5 h

Compound	IC50 [2]	Activity [3]	Activity [4]	Activity [5]	IC50 ([6]; read-out: IC50)	IC50 ([6]; read-out: pIC50 (converted))	IC50 ([7]; read-out: IC50)	IC50 ([7]; read-out: pIC50 (converted))	Activity [8]	Activity [9]	IC50 [10]	IC50 [13]	other results
COc1cccc2c1C(=O)c1c(O)c3c(c(O)c1C2=O)C[C@@](O)(C(=O)CO)C[C@@H]3O[C@H]1C[C@H](NCNC(=O)c2ccccc2O)[C@H](O)[C@H](C)O1	800000 nM	–	–	–	–	–	–	–	–	–	–	–	half-life [1]: 57 min
COc1cccc2c1C(=O)c1c(O)c3c(c(O)c1C2=O)C[C@@](O)(C(=O)CO)C[C@@H]3O[C@H]1C[C@H](N)[C@H](O)[C@H](C)O1 [DOXORUBICIN]	–	Active	Toxic	Toxic	66000 nM	63100 nM	620 nM	617 nM	Active	Active	4000 nM	220000 nM	Activity [11]: 75%; fold change (FC) [12]: 3.5; CI [14]: 0.4; CI [15]: 0.02; fold change (FC) [16]: 55; fold change (FC) [17]: 9; fold change (FC) [18]: 2.5
COc1cccc2c1C(=O)c1c(O)c3c(c(O)c1C2=O)C[C@@](O)(C(=O)CO)C[C@@H]3O[C@H]1C[C@H](N)[C@@H](O)[C@H](C)O1 [EPIRUBICIN]	–	–	Toxic	Toxic	> 100000 nM	–	630 nM	631 nM	Active	–	–	–	IC50 [19]: 500 nM
CCCCCOC(=O)Nc1ccc(COC(=O)N2CO[C@@H]3[C@H](C)O[C@@H](O[C@H]4C[C@](O)(C(=O)CO)Cc5c(O)c6c(c(O)c54)C(=O)c4c(OC)cccc4C6=O)C[C@@H]32)cc1	2000 nM	–	–	–	–	–	–	–	–	–	–	–	IC50 [20]: 3 nM; fold change (FC) [21]: 30; fold change (FC) [22]: 25; t1/2 [23]: 24 min
COc1cccc2c1C(=O)c1c(O)c3c(c(O)c1C2=O)C[C@@](O)(C(=O)CO)C[C@@H]3O[C@H]1C[C@@H]2NCO[C@@H]2[C@H](C)O1 [DOXAZOLIDINE]	–	Active	–	–	22 nM	20 nM	48 nM	50.1 nM	–	Active	51000 nM	–	Activity [24]: Active; Activity [25]: Non-Toxic; Activity [26]: Non-Toxic; Activity [27]: Non-Toxic; Activity [28]: Non-Toxic
C=O [FORMALDEHYDE]	–	–	–	–	610000 nM	631000 nM	530000 nM	501000 nM	–	–	–	600000 nM	IC50 [29]: 500 nM
